# Compound activity deposited in PubChem BioAssay by several laboratories.
# STAT1 act: STAT1 signaling activation; activation (% of control), % at 5.5 µM; NIH 3T3 STAT1-luciferase reporter, IFN-gamma, luminescence; 100% = IFN-gamma alone, no compound; 200,000 compounds, 2.6% hits;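 active means activation above the screen-wide mean activation plus 3 SD, cut at about 130% in these data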;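 further: raw ratio to IFN-gamma control signal so 100% means no change and 0% no light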
# STAT3 activator: activators of IL-6 induced STAT3 signaling; U3A cells, IL-6 STAT3-luciferase reporter, luminescence; 100% = signal with IL-6 EC80 alone; activation (% of control), % at 5.6 µM; 190,000 compounds, 0.91% hits; AID 871;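 active means activation above the screen-wide mean of compound activation plus 3 SD, cut at about 130% in these data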;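 further: 0% = background luminescence of wells with medium and substrate only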
#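 Assay system – human STAT1-deficient U3A cells with stable STAT3-luciferase reporter · Also added – IL-6 (33 ng/mL) · Schedule – compound 1 h, then IL-6 6 h at 37 °C · Technique – reporter luminescence signal · Evaluation – % activation versus median of IL-6-stimulated wells · Benchmarks – IL-6-only wells as 100% reference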
# APP 5'UTR act: activates APP 5'UTR luciferase reporter | SH-SY5Y APP 5'UTR luciferase reporter, luminescence; zero percent = DMSO vehicle wells | activation, % at 2 µM | 190,000 compounds, 1% hits;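 active means activation above a set limit, based on mean plus 3 SD of controls, cut at about 140% in these data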
# NF-kB neuron act: NF-kB expression increase, human neuronal cells. NF-kB reporter expression; hits give high values. fold change at 12.5 µM. 190,000 compounds, 1.6% hits. AID 1239; in the data active means fold change above about 3.3
# STAT3 inh: inhibitors of IL-6 induced STAT3 signaling; U3A cells, IL-6 STAT3-luciferase reporter, luminescence; host cell line lacks STAT1; inhibition, % at 5.5 µM; 190,000 compounds, 0.89% hits; AID 862;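 active means inhibition above the mean inhibition across all screened compounds plus 3 SD, cut at about 44% in these data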;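 further: 0% = DMSO only wells and 100% = 100 µM nifuroxazide control wells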
# STAT1 blocker: reduces IFN-gamma driven STAT1 reporter signal | inhibition, % at 5.5 µM | 200,000 compounds, 0.35% hits | AID 920 | NIH 3T3 STAT1-luciferase reporter, luminescence;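 active means inhibition above a set limit, the mean inhibition across all tested compounds plus 3 SD, cut at about 34% in these data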;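 further: 0% = IFN-gamma with DMSO and 100% = IFN-gamma with 300 µM nifuroxazide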
# * = called active by the depositor; / = no result given. This is a sample that favours compounds with a hit; in the whole collection about 5.1% have one here.
SMILES,STAT1 act,STAT3 activator,APP 5'UTR act,NF-kB neuron act,STAT3 inh,STAT1 blocker
O=C(N/N=C\c1ccc(F)cc1)c1ccc(F)cc1,145*,116,15,1.8,-5,-51
CCCCCN(C(=O)CN1CCC(Cc2ccccc2)CC1)c1c(N)n(CCCC)c(=O)[nH]c1=O,100,108,-2,0.8,-10,0
CC(=O)c1ccc(NC(=O)Nc2ccccc2)cc1,121,75,138*,3.6*,35,-23
CC(C)CC(=O)Nc1ccc(-c2nc3ccccc3c(=O)[nH]2)cc1,140*,80,184*,1.3,24,-42
Cc1c(Cl)cccc1NC(=S)N1CCC(C(N)=O)(N2CCCCC2)CC1,97,101,-12,1.2,2,3
COc1ccc(-c2nc3c([nH]2)c(=O)n(C)c(=O)n3C)c(OC)c1,102,134*,-2,1.1,-37,-2
CCOC(=O)c1c(C)c(C(=O)Nc2ccc3c(c2)OCO3)c(C)n1C,104,102,18,1.2,3,-5
O=C(N/N=C/c1c[nH]c2ccc(Br)cc12)c1ccccn1,105,95,18,1.2,7,-7
COc1cc(SC)ccc1C(=O)Nc1cccc(C)n1,144*,92,244*,1,12,-50
Cc1ccc(NC(=O)c2snc3c(=O)[nH]cnc23)cc1C,103,92,7,1.2,8,-3
N=C1C(c2ccccc2)=C(O)CN1c1cccc(O)c1,108,100,6,1.2,5,-11
COC(=O)c1ccc(N=Nc2ccccc2)cc1,132*,91,39,3.3,13,-35
COc1cccc(-n2ccnc2SCC(=O)Nc2cc(C)on2)c1,92,100,20,0.85,7,7
O=C(NCCN1C(=O)C2C3C=CC(C3)C2C1=O)Nc1ccc(Br)cc1 (configuration not stated),141*,111,/,2.2,-3,-46
COc1ccc(-c2n[nH]c(=S)n2-c2ccc3c(c2)OCCO3)cc1,106,102,-7,1.2,0,-7
O=C(Oc1ccc(-c2cnc3ccccc3n2)cc1)c1ccc(Br)o1,135*,98,113,2.9,7,-38
Cc1c(Cl)ccc2c(C(=O)NC(C)c3ccncc3)cc(-c3ccncc3)nc12 (configuration not stated),95,114,9,0.56,-12,2
C/C(NC(=O)c1ccccc1)=C1/C(=O)CC2C1C2(C)C (configuration not stated),130*,102,68,2.1,2,-33
Cc1ccc(NC(=O)OC(C)CNC(=O)Oc2cccc(C)c2)cc1 (configuration not stated),140*,96,45,1.7,16,-44
N/C(=N\OC(=O)c1ccccc1Cl)c1ccccc1,100,99,166*,7.7*,1,0
COc1ccc(Oc2nc(C)cc(C)c2C#N)cc1,102,89,-7,1.1,17,-3
COCCn1c(C)cc(C(=O)COC(=O)c2ccc(NC(=O)CC#N)cc2)c1C,134*,106,149*,1.1,-3,-37
CCC(=O)Oc1ccc(NC(=O)CSCc2ccccc2)cc1,115,104,43,3.1,0,-20
O=S1(=O)N=C(Nc2ccc(N3CCOCC3)c(Cl)c2)c2ccccc21,146*,120,27,1.5,-12,-49
CCOC(=O)CN(c1cc([N+](=O)[O-])ccc1OC)S(C)(=O)=O,107,104,-3,0.82,2,-10
SMILES,STAT1 act,STAT3 activator,APP 5'UTR act,NF-kB neuron act,STAT3 inh,STAT1 blocker
CN(C)S(=O)(=O)c1cccc(C(=O)NCCc2ccccc2)c1,134*,104,156*,2.5,-1,-36
C=CCn1cnc2c(nnn2-c2ccc(C)c(C)c2)c1=O,116,98,17,1.8,10,-20
O=C(N/N=C/c1ccc(Br)s1)c1ccccn1,137*,95,100,3.5*,9,-41
O=C(CCl)N1CCN2C(=O)c3ccccc3C12c1ccc(Cl)cc1 (configuration not stated),95,106,20,0.22,3,5
COc1cc(/C=N/NC(N)=S)cc(Br)c1OCc1ccccc1F,129*,103,20,1.6,0,-32
O=C(Nc1ccc2c(c1)C(=O)NC2=O)c1ccc(S(=O)(=O)N2CCCC2)cc1,101,92,4,0.76,18,-1
Cc1ccccc1Nc1nnc(SCC2CCCCO2)s1 (configuration not stated),129*,100,146*,6.1*,-2,-30
COc1cccc(C(=O)Nc2nc(-c3ccc(S(=O)(=O)N4CCOCC4)cc3)cs2)c1,55,63,-3,0.19,48*,47*
